# This is a sample that favours compounds with a hit; in the whole collection about 3% have one here.
# B2AR ag = beta2AR agonists driving receptor internalization, primary screen, cell-based, FAP fluorogen, flow cytometry; Beta-2 adrenergic receptor (Homo sapiens), P07550; Am2.2-beta2AR cells; response, % (test concentration not listed); 340,000 compounds, 0.43% hits; AID 504454, 2011;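 active means response above a set limit, near 3 SD of response in nonfluorescent compounds, cut at about 42% in these data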
# ABHD5-PLIN5 inh = ABHD5-PLIN5 interaction inhibitors, primary screen, cell lysate, split luciferase complementation, luminescence; Split G. princeps luciferase complementation, 4 h; 360,000 compounds, 0.78% hits; Perilipin-5 (Homo sapiens) + 1-acylglycerol-3-phosphate O-acyltransferase ABHD5 (Homo …; inhibition, % at 4 µM;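 active means inhibition above the mean inhibition across every tested compound plus 3 SD, cut at about 22% in these data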
# MC4R antag cAMP = MC4R antagonists of cAMP signaling, primary screen, cell-based, TR-FRET, antagonist arm of biased-ligand search | AID 540295, 2011 | inhibition, % at 6.5 µM | 360,000 compounds, 0.48% hits | Melanocortin receptor 4 (Homo sapiens), P32245 | MC4R-expressing cells, MTII-stimulated cAMP, LANCE TR-FRET;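 active means inhibition above its plate's cutoff, the mean of tested wells on that plate plus 3 SD, cut at about 29% in these data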
# Target sequence (P32245 whole entry, looked up): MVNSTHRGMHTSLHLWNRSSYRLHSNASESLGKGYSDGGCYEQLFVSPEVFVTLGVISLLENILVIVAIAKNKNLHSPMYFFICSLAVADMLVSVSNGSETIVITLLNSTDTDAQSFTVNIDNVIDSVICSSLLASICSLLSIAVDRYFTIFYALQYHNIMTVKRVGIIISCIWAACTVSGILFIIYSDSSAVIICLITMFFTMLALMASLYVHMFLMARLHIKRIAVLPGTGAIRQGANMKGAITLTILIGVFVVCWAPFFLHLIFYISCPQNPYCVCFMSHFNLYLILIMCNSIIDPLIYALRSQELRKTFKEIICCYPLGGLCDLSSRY
#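 Material: human MC4R-expressing U2OS cells. Probe or stimulus: Melanotan II challenge. Dosing: 6.5 µM single dose. Times: 30-min compound, 1-h challenge, 1-h detection, room temperature. Technique: TR-FRET with Eu-cAMP and labeled anti-cAMP, 671 nm. Replication: singlicate.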
# PfGluPho inh = PfG6PD enzyme inhibitors, primary screen, biochemical, fluorescence intensity, uHTS; 350,000 compounds, 0.78% hits; AID 504690, 2011; PfGluPho enzyme, NADPH resazurin-diaphorase fluorescence; inhibition, % at 20 µM;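 active means inhibition reaching at least a set limit at 20 µM in the primary screen, cut at about 59% in these data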
# MC4R ag barr = MC4R agonists recruiting beta-arrestin, primary screen, cell-based, luminescence, agonist arm of biased-ligand search | Melanocortin receptor 4 (Homo sapiens), P32245 | U2OS MC4R beta-arrestin complementation; percent of melanotan II response, DMSO zero | activation, % at 8.9 µM | 360,000 compounds, 0.98% hits | AID 540308, 2011;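 active means activation above a per-plate cutoff, the mean activation of sample wells on that plate plus 3 SD, cut at about 8% in these data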
# cAMP nonselect = nonselective cAMP signaling inhibitors, parental cells, counter-screen for MC4R biased antagonist project, cell-based, TR-FRET, U2OS, forskolin, triplicate; shares compounds with MC4R antag cAMP; LANCE TR-FRET; inhibition, % at 6.5 µM; 1,600 compounds, 26% hits; AID 602193, 2012;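 active means mean inhibition over triplicates above the low-control well mean plus 3 SD, set per campaign, cut at about 13% in these data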;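 further: signal is single emission at 671 nm which falls as cellular cAMP rises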
# MC4R antag conf = MC4R cAMP antagonists, retest, confirmation, cell-based, TR-FRET; shares compounds with MC4R antag cAMP; MC4R-expressing cells, MTII-stimulated cAMP; inhibition, % at 6.5 µM; 1,600 compounds, 27% hits; AID 602195, 2012; in the data active means inhibition above about 29%
# Hits are given with their value; i = inactive; nt = no result given; + = active, no number.
SMILES,B2AR ag,ABHD5-PLIN5 inh,MC4R antag cAMP,PfGluPho inh,MC4R ag barr,cAMP nonselect,MC4R antag conf
CCC(C(=O)NC1CCCC1)n1c(C2CC2)nc2ccccc21 (configuration not stated),nt,i,nt,nt,nt,nt,nt
c1ccc(Cn2c(CNc3nc4ccccc4n3CCN3CCCCC3)nc3ccccc32)cc1,i,i,29,i,i,i,i
COc1cc(-c2cnc3c(NC=O)cc(-c4ccc(C)cc4)cn23)cc(OC)c1OC,nt,i,i,nt,i,nt,nt
Cc1cc(C(=O)COc2cc(F)ccc2[N+](=O)[O-])c(C)n1C1CC1,i,i,28.9,i,i,18.9,47.6
O=C(Nc1ccccc1)c1cc2ccc3ccccc3c2s1,i,i,i,i,i,nt,nt
Cc1ccc(S(=O)(=O)N(C)C[C@@H]2OCCCC[C@@H](C)Oc3ccc(NS(=O)(=O)c4c(C)noc4C)cc3C(=O)N([C@H](C)CO)C[C@@H]2C)cc1,nt,i,34.3,i,i,i,i
O=C(COC(=O)c1ccco1)NNC(=O)c1ccc(Cl)cc1,i,i,i,i,i,nt,nt
CC(C)NS(=O)(=O)c1ccc(CCC(=O)N2CCC(C(N)=O)CC2)cc1,i,i,31,i,i,i,i
CCCNC(=O)C1(C)CCCN(Cc2ccc3c(c2)OCO3)C1 (configuration not stated),nt,i,i,nt,i,nt,nt
Cc1ccc(C)c(-c2cc(C(=O)Nc3cccc(C(=O)O)c3)c3ccccc3n2)c1,i,i,35,i,i,i,i
COc1ccc2sc(-c3ccc(N(C)C)cc3)c(C#Cc3cncn3C)c2c1,i,i,38,i,i,i,37
CC(C)Oc1ccc(C(=O)Nc2ccc(N3CCCC3)cc2)cc1,i,i,i,i,i,nt,nt
Cc1ccc(-c2nn(-c3ccccc3)cc2NC(=O)CCl)cc1,i,i,36.8,i,i,i,41.1
Cc1cc(NC(=O)COc2ccc3ccccc3c2Br)no1,i,i,46,i,i,20,35
C#CCOCCOCCOCCNc1nc(N2CCN(C(=O)Cn3cc(CCCN=C(N)N)nn3)CC2)nc(N2CCN(C(=O)[C@H]([C@@H](C)CC)n3cc(CCCCN)nn3)CC2)n1,i,i,i,i,i,nt,nt
CCOC(=O)c1cc(-c2ccccc2)sc1NC(=O)CC,i,i,i,i,i,nt,nt
CSc1nc2cc(Oc3cccc(Cl)c3Cl)c(Cl)cc2[nH]1,i,i,i,i,i,nt,nt
CC1CCCCN1S(=O)(=O)c1csc(C(N)=O)c1 (configuration not stated),i,i,i,i,i,nt,nt
CCOCc1c(C(=O)NC2=Nc3ccccc3NC(CC)=C2C(=O)OCC)oc2ccccc12,i,i,38,i,i,25,i
CCN(CC)S(=O)(=O)c1ccc(Cl)c(C(=O)OC2CC(C)OC2=O)c1 (configuration not stated),i,i,40,i,i,i,i
C[C@H](NC(=O)CCC1CCC(=O)N1)c1ccccc1 (some centres not stated),i,i,i,i,i,nt,nt
Brc1ccc(-c2nnc3sc(CNC4CCCC4)cn23)cc1,i,i,32,i,i,17,33
Cc1ccccc1C(=O)Nc1ccccc1N1CCCCC1,i,i,35,i,i,i,i
C=CCSc1nc2ccccc2c(=O)n1C1CCOC(C)(C)C1 (configuration not stated),i,i,34.4,i,i,i,i
COc1cccc(NC(=O)CN2C(=O)NC3(CCc4ccccc43)C2=O)c1 (configuration not stated),i,i,i,i,i,nt,nt
SMILES,B2AR ag,ABHD5-PLIN5 inh,MC4R antag cAMP,PfGluPho inh,MC4R ag barr,cAMP nonselect,MC4R antag conf
NC(=O)c1ccc2c(=O)n3c(-c4cccs4)csc3nc2c1,i,i,i,i,i,nt,nt
CSc1ccc(S(=O)(=O)NCC(=O)OCCOc2ccccc2)cc1[N+](=O)[O-],i,i,i,i,i,nt,nt
Nc1ccc(NC(=O)c2cccc(C(=O)Nc3ccc(N)cc3Cl)c2)c(Cl)c1,i,i,i,i,i,nt,nt
CC(c1ccco1)N(C(=O)c1ccccc1NS(=O)(=O)c1cccc([N+](=O)[O-])c1)c1ccccn1 (configuration not stated),i,i,30,i,i,i,i
CC(c1ccco1)N(C(=O)c1ccccc1NS(=O)(=O)c1cc([N+](=O)[O-])ccc1Cl)c1ccccn1 (configuration not stated),i,i,i,i,i,nt,nt
COc1ccc(NS(=O)(=O)c2ccc(-n3cnnn3)cc2)cc1OC,i,i,29,i,i,i,i
CCSc1nc(-c2ccc(OC)cc2)cc(-c2ccccc2)c1C#N,i,i,i,i,i,nt,nt
CCNC(=O)Nc1cc(S(=O)(=O)Nc2ccc(OC)cc2)ccc1N1CCOCC1,i,i,i,i,i,nt,nt
CCCn1c(=N)n(CC(O)COc2ccc(C)cc2)c2ccccc21 (configuration not stated),i,i,i,i,i,nt,nt
COc1ccccc1-c1cc2nc(-c3ccccc3)cc(N3CCN(C(=O)c4ccco4)CC3)n2n1,nt,i,29,i,i,i,i
CS(=O)(=O)c1nc([N+](=O)[O-])nn1CCCc1ccccc1,i,i,34,i,i,i,i
Cc1ccc(C(=O)N2CCCC(C(=O)Nc3cccc(-c4ccc(F)cc4)c3)C2)cn1 (configuration not stated),i,i,i,i,i,nt,nt
O=[N+]([O-])c1cccnc1S(=O)(=O)c1ccccc1,i,22,33,i,i,14,38
COC(=O)c1sc(-c2ccc(Cl)cc2)cc1NC(=O)/C=C/C(=O)O,i,i,47.3,i,i,13.1,i
O=c1sc(N2CCN(c3ccc(F)cc3)CC2)nc2ccsc12,i,i,+,i,i,i,i
COc1cccc(/C=C/C2=CC(C)(C)NC(=S)N2)c1,i,i,29,i,i,i,i
Cc1csc(NC(=O)C2CC(=O)N(c3ccc(C)c(C)c3)C2)n1 (configuration not stated),i,i,i,i,i,nt,nt
COc1ccc(CN2C(=O)C(CC(=O)NCCCCc3ccccc3)CC(C(=O)N3CCCCCC3)=C2C)cc1 (configuration not stated),nt,i,nt,nt,nt,nt,nt
Cc1ccc(-n2c(Cl)c(Cl)nc(Cl)c2=O)cc1,50,85,46,i,i,57,55
